Measurements: ChEMBL document CHEMBL1799988, “Novel chalcone derivatives as potent Nrf2 activators in mice and human lung epithelial cells” (J Med Chem, 2011)
The source made the active and inactive calls. The calls are words filed in the database; no cut-off is given here.

What was measured:
[1] = target: T1, Nuclear factor erythroid 2-related factor 2 (Homo sapiens) (UniProt Q16236); experiment: Induction of Nrf2-mediated GCLM gene expression in human BEAS2B cells at […] 24 hrs by RT-PCR analysis; format: functional, cell-based
T1 sequence (whole entry): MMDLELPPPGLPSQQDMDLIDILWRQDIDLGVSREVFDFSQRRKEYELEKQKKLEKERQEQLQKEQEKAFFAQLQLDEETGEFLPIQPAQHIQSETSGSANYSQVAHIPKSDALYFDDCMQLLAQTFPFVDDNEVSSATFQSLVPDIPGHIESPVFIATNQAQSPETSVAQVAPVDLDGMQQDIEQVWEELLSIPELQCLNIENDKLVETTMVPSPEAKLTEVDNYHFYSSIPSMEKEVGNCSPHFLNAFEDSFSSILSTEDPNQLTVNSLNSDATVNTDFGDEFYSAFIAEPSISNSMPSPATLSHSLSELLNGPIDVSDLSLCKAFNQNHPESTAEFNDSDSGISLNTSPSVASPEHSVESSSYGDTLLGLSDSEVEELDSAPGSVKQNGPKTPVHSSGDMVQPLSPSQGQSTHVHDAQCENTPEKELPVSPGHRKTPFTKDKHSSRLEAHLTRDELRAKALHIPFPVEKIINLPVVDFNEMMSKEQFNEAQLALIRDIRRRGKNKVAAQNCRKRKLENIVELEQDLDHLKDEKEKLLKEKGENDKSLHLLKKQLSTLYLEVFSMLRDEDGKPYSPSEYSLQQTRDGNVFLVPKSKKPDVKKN
Method in brief: (§1)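 Beas-2B cells co-incubated with 10 µM compound with or without N-acetylcysteine (10 mM); cells harvested 24 h later. GCLM, NQO1 and HO-1 mRNA quantified by TaqMan qRT-PCR, normalized to β-actin. Representative of 3 independent experiments, triplicate wells.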

[2] = target: T1, Nuclear factor erythroid 2-related factor 2 (Homo sapiens); experiment: Induction of Nrf2-mediated NQO1 gene expression in human BEAS2B cells at […] 24 hrs by RT-PCR analysis; format: functional, cell-based; method in brief: as §1
[3] = target: T1, Nuclear factor erythroid 2-related factor 2 (Homo sapiens); experiment: Induction of Nrf2-mediated HO1 gene expression in human BEAS2B cells at […] 24 hrs by RT-PCR analysis; format: functional, cell-based; method in brief: as §1
Mus musculus [4] = experiment: Induction of Nrf2-mediated NQO1 gene expression in small intestine of C57BL/6 mouse at 50 mg/kg, po administered as single dose measured after 24 hrs by RT-PCR analysis related to control; format: functional
Method in brief: (§2)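 Male C57BL/6 mice (7 weeks, AIN 76A diet; n=4) given a single 50 mg/kg oral gavage of compound, sulforaphane, or vehicle (10% DMSO + 10% Cremophor EL + 80% PBS). Small intestine harvested 24 h later; GCLM and NQO1 mRNA measured by TaqMan qRT-PCR with β-actin normalization.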

[5] = target: T1, Nuclear factor erythroid 2-related factor 2 (Homo sapiens); experiment: Induction of Nrf2-mediated NQO1 gene expression in human BEAS2B cells at 10 uM after 16 hrs by RT-PCR analysis relative to untreated control; format: functional, cell-based
Method in brief: (§3)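 Beas-2B cells (DMEM:F12, 10% FBS) plated 24 h, then exposed to 10 µM compound in DMSO (final ≤0.1%) for 16 h; sulforaphane as positive control. Total RNA extracted, reverse transcribed with random hexamers, GCLM and NQO1 mRNA quantified by TaqMan qRT-PCR, fold change vs DMSO. Representative of 3 independent experiments, quadruplicate wells.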

Mus musculus [6] = experiment: Induction of Nrf2-mediated GCLM gene expression in small intestine of C57BL/6 mouse at 50 mg/kg, po administered as single dose measured after 24 hrs by RT-PCR analysis related to control; format: functional; method in brief: as §2
[7] = target: T1, Nuclear factor erythroid 2-related factor 2 (Homo sapiens); experiment: Induction of Nrf2-mediated GCLM gene expression in human BEAS2B cells at 10 uM after 16 hrs by RT-PCR analysis relative to untreated control; format: functional, cell-based; method in brief: as §3
[8] = Cytotoxicity against human BEAS2B cells assessed as cell viability after 24 hrs by MTT assay; format: cell-based, BEAS-2B; set-up: concentration or dose not given beside the values; conditions: read-out: Activity
Method in brief: (§4)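 Beas-2B cells treated with compound or DMSO vehicle (0.1%) for 24 h; MTT (5 mg/ml in serum-free medium) added for the last 4 h, formazan dissolved in DMSO after PBS wash, absorbance read at 570 nm. Viability also checked by trypan blue exclusion.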

[9] = target: T1, Nuclear factor erythroid 2-related factor 2 (Homo sapiens); experiment: Induction of Nrf2-mediated HO1 mRNA expression in human BEAS2B cells at 10 uM after 24 hrs by RT-PCR analysis relative to sulforaphane; format: functional, cell-based
[10] = target: T1, Nuclear factor erythroid 2-related factor 2 (Homo sapiens); experiment: Induction of Nrf2-mediated GCLM mRNA expression in human BEAS2B cells at 10 uM after 48 hrs by RT-PCR analysis; format: functional, cell-based
Method in brief: (§5)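 Time course in Beas-2B cells at 10 µM compound: GCLM, NQO1 and HO-1 mRNA measured 6, 12, 24 and 48 h after treatment by TaqMan qRT-PCR, β-actin normalization. Representative of 3 independent experiments, triplicate wells.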

[11] = target: T1, Nuclear factor erythroid 2-related factor 2 (Homo sapiens); experiment: Induction of Nrf2-mediated HO1 mRNA expression in human BEAS2B cells at 10 uM after 48 hrs by RT-PCR analysis relative to sulforaphane; format: functional, cell-based; method in brief: as §5
[12] = target: T1, Nuclear factor erythroid 2-related factor 2 (Homo sapiens); experiment: Induction of Nrf2-mediated GCLM mRNA expression in human BEAS2B cells at 20 uM after 24 hrs by RT-PCR analysis; format: functional, cell-based
Method in brief: (§6)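 Beas-2B cells exposed for 24 h to 2.5, 5, 10 or 20 µM compound in DMSO (final ≤0.1%), sulforaphane as comparator. GCLM, NQO1 and HO1 mRNA measured by TaqMan qRT-PCR, normalized to β-actin. Representative of 3 independent experiments, triplicate wells.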

[13] = target: T1, Nuclear factor erythroid 2-related factor 2 (Homo sapiens); experiment: Induction of Nrf2-mediated NQO1 mRNA expression in human BEAS2B cells at 10 uM after 48 hrs by RT-PCR analysis relative to sulforaphane; format: functional, cell-based; method in brief: as §5
[14] = target: T1, Nuclear factor erythroid 2-related factor 2 (Homo sapiens); experiment: Induction of Nrf2-mediated NQO1 mRNA expression in human BEAS2B cells after 24 hrs by RT-PCR analysis; format: functional, cell-based; method in brief: as §6
[15] = target: T1, Nuclear factor erythroid 2-related factor 2 (Homo sapiens); experiment: Induction of Nrf2-mediated HO1 mRNA expression in human BEAS2B cells after 24 hrs by RT-PCR analysis; format: functional, cell-based; method in brief: as §6
[16] = target: T1, Nuclear factor erythroid 2-related factor 2 (Homo sapiens); experiment: Induction of Nrf2-mediated HO1 gene expression in human BEAS2B cells at 10 uM after 24 hrs by RT-PCR analysis in presence of 10 mM N-acetylcysteine; format: functional, cell-based; method in brief: as §1
[17] = target: T1, Nuclear factor erythroid 2-related factor 2 (Homo sapiens); experiment: Induction of Nrf2-mediated NQO1 mRNA expression in human BEAS2B cells at 10 uM after 24 hrs by RT-PCR analysis relative to sulforaphane; format: functional, cell-based
[18] = target: T1, Nuclear factor erythroid 2-related factor 2 (Homo sapiens); experiment: Induction of Nrf2-mediated HO1 mRNA expression in human BEAS2B cells at 10 uM after 6 hrs by RT-PCR analysis relative to sulforaphane; format: functional, cell-based; method in brief: as §5
[19] = target: T1, Nuclear factor erythroid 2-related factor 2 (Homo sapiens); experiment: Induction of Nrf2-mediated GCLM mRNA expression in human BEAS2B cells at 10 uM after 6 hrs by RT-PCR analysis; format: functional, cell-based; method in brief: as §5
[20] = Cytotoxicity against human BEAS2B cells assessed as cell viability at 20 uM after 24 hrs by MTT assay relative to sulforaphane; format: cell-based; conditions: beas-2b; method in brief: as §4
Mus musculus [21] = experiment: Induction of Nrf2-mediated NQO1 gene expression in small intestine of C57BL/6 mouse at 50 mg/kg, po administered as single dose measured after 24 hrs by RT-PCR analysis related to sulforaphane; format: functional; method in brief: as §2
Mus musculus [22] = experiment: Induction of Nrf2-mediated GCLM gene expression in small intestine of C57BL/6 mouse at 50 mg/kg, po administered as single dose measured after 24 hrs by RT-PCR analysis related to sulforaphane; format: functional; method in brief: as §2
[23] = target: T1, Nuclear factor erythroid 2-related factor 2 (Homo sapiens); experiment: Induction of Nrf2-mediated GCLM gene expression in human BEAS2B cells at 10 uM after 24 hrs by RT-PCR analysis in presence of 10 mM N-acetylcysteine; format: functional, cell-based; method in brief: as §1
[24] = target: T1, Nuclear factor erythroid 2-related factor 2 (Homo sapiens); experiment: Induction of Nrf2-mediated NQO1 gene expression in human BEAS2B cells at 10 uM after 24 hrs by RT-PCR analysis in presence of 10 mM N-acetylcysteine; format: functional, cell-based; method in brief: as §1
[25] = target: T1, Nuclear factor erythroid 2-related factor 2 (Homo sapiens); experiment: Induction of Nrf2-mediated NQO1 mRNA expression in human BEAS2B cells at 20 uM after 24 hrs by RT-PCR analysis
[26] = target: T1, Nuclear factor erythroid 2-related factor 2 (Homo sapiens); experiment: Induction of Nrf2-mediated GCLM mRNA expression in human BEAS2B cells after 24 hrs by RT-PCR analysis; format: functional, cell-based; method in brief: as §6
[27] = target: T1, Nuclear factor erythroid 2-related factor 2 (Homo sapiens); experiment: Induction of Nrf2-mediated NQO1 gene expression in human BEAS2B cells overexpressing ARE luciferase reporter plasmid after 16 hrs by chemiluminescence assay; format: functional, cell-based
Method in brief: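 Beas-2B cells stably transfected with NQO1-ARE luciferase reporter (blasticidin 6 µg/ml selection) seeded at 10,000 cells/well for 16 h, then exposed to graded compound concentrations or DMSO for 16 h. Luciferase activity read by chemiluminescence as relative luminescence intensity. Representative of 3 independent experiments, quadruplicate wells.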

Compound: CC(=O)N[C@@H](CS)C(=O)O
- Activity [1]: inactive
- Activity [2]: inactive
- Activity [3]: inactive

Compound: COc1ccc(C(=O)/C=C/c2ccccc2C(F)(F)F)c(OC)c1
- Activity (Mus musculus [4]): Active
- fold change (FC) [5]: 4.5
- Activity (Mus musculus [6]): Active
- fold change (FC) [7]: 5.4
- viability at 24 h [8]: 105%

Compound: C[S+]([O-])CCCCN=C=S (configuration not stated) [SULFORAPHANE]
- Activity (Mus musculus [4]): Active
- fold change (FC) [5]: 3.6
- Activity (Mus musculus [6]): Active
- fold change (FC) [7]: 2.7
- viability at 24 h [8]: 97.3%

Compound: COc1cccc(OC)c1C(=O)/C=C/c1ccccc1C(F)(F)F
- Activity (Mus musculus [4]): Active
- fold change (FC) [5]: 5.3
- Activity (Mus musculus [6]): Active
- fold change (FC) [7]: 5.7
- viability at 24 h [8]: 101%

Compound: COc1ccccc1C(=O)/C=C/c1ccccc1C(F)(F)F
- fold change (FC) [9]: 6
- Activity [10]: inactive
- Activity [11]: inactive
- fold change (FC) [12]: 5
- Activity [13]: Active
- Activity [14]: Dose-dependent effect
- Activity [15]: Dose-dependent effect
- Activity [16]: Active
- Activity [17]: Active
- fold change (FC) (Mus musculus [4]): 10
- fold change (FC) [18]: 150
- fold change (FC) [19]: 7
- fold change (FC) [5]: 4.6
- fold change (FC) (Mus musculus [6]): 6
- Activity [20]: Non-toxic
- fold change (FC) (Mus musculus [21]): 5
- fold change (FC) (Mus musculus [22]): 3
- Activity [23]: Active
- Activity [24]: Active
- fold change (FC) [7]: 4.5
- viability at 24 h [8]: 101%
- fold change (FC) [25]: 10
- Activity [26]: Dose-dependent effect
- Activity [27]: Dose-dependent effect

Compound: COc1cc(OC)c(C(=O)/C=C/c2ccccc2C(F)(F)F)c(OC)c1
- Activity (Mus musculus [4]): Active
- fold change (FC) [5]: 4.3
- Activity (Mus musculus [6]): Active
- fold change (FC) [7]: 4.4
- viability at 24 h [8]: 145%
